DAGLB inh: DAGLB lipase inhibitors, primary screen, biochemical, fluorescence, HTS; HEK293T DAGLB membrane lysate, EnzChek fluorogenic substrate; inhibition, % at 5.17 µM; 340,000 compounds, 0.059% hits; AID 504411, 2011; in the data active = inhibition above about 34%;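 also: 0% = enzyme with vehicle and 100% = wells lacking enzyme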
SKN-1 block: suppressors of acrylamide-induced Pgst-4::GFP reporter in worms, primary screen, SKN-1 inhibitor project, whole organism, uHTS, GFP/RFP fluorescence ratio, strain VP596 | inhibition, % at 21.8 µM | C. elegans VP596 Pgst-4::GFP/RFP ratio, 24 h | 360,000 compounds, 0.49% hits | AID 624304, 2012;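 active = interference check ratio from 0.5 to 1.5 plus GFP to RFP signal ratio inhibition reaching or exceeding a fixed threshold, cut at about 30% in these data, passing the limit was not always enough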
hiPSC survival: enhancers of single-cell hiPSC survival, primary screen, ATPlite luminescence. survival enhancement, % at 20 µM. 100% = ROCK inhibitor wells, 0% = DMSO. AID 602274, 2012. 360,000 compounds, 0.044% hits; in the data active = survival enhancement above about 18%;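 also: cells exposed to compounds for 16 hours before the ATP read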
FAS TE block: FAS thioesterase domain inhibitors, primary screen, biochemical, fluorescence intensity, uHTS; recombinant FAS-TE, OMFH fluorogenic substrate, fluorescence endpoint; inhibition, % at 15 µM; 360,000 compounds, 0.67% hits; AID 602261, 2012;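 active = compounds whose normalised, plate-corrected inhibition of enzyme fluorescence in the single-dose primary screen is 50% or more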;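 also: 0% = DMSO with enzyme and 100% = substrate without enzyme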
MT1-MMP act inh: blockers of MT1-MMP proenzyme processing, primary screen, HT1080 RFP-PRO-GFP cells, GFP/RFP fluorescence; Matrix metalloproteinase-14 (Homo sapiens), P50281; GFP/RFP ratio fluorescence, overnight; percent of plate control window, DMSO zero; GFP/RFP ratio change, % at 20 µM; 360,000 compounds, 0.061% hits;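 active = GFP/RFP ratio change of at least 30% with cell ATP level not reduced by more than half and red fluorescence within 50% of control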
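Read-out: GFP/RFP fluorescence ratio; Test system: RFP-PRO-GFP reporter HT1080 cells; Compound dosing: single-point 20 µM compound, 1% DMSO; Times: overnight compound exposure at 37 °C.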
FAS-TE conf: FAS thioesterase domain inhibitors, confirmation, biochemical, fluorescence intensity, single concentration | AID 624325, 2012 | inhibition, % at 15 µM | recombinant FAS-TE, OMFH fluorogenic substrate | shares compounds with FAS TE block | 2,300 compounds, 45% hits;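 active = compounds inhibiting the enzyme by at least 50% at 15 µM in any one of the replicates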;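 also: 0% = enzyme with DMSO only and 100% = wells lacking enzyme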
Active calls of the source: *; . = no result shown. The list is not random: actives were taken first. Their share in the collection is about 1.3%.

SMILES	DAGLB inh	SKN-1 block	hiPSC survival	FAS TE block	MT1-MMP act inh	FAS-TE conf
Cc1ccc(S(=O)(=O)/N=C(/Sc2ccccc2C(=O)O)c2ccccc2)cc1	1	-2	0	16	-2	.
O=C(N/C(=C\c1ccc(Br)cc1)C(=O)N1CCOCC1)c1ccc([N+](=O)[O-])cc1	-1	1	0	91*	2	93*
COc1ccc(S(=O)(=O)N2CCC(C(=O)NCCC(=O)NCc3cccnc3)CC2)cc1	-3	3	-2	-8	2	.
CC(C)C(=O)Nc1nc(-c2ccc(S(=O)(=O)N3CCOCC3)cc2)cs1	-2	8	2	85*	5	86*
N#C/C(=C\c1c(N2CCC(C(N)=O)CC2)nc2ccccn2c1=O)S(=O)(=O)c1ccc(Cl)cc1	1	9	-1	55*	-1	30*
Cc1ccc(S(=O)(=O)/C(C#N)=C/c2c(N3CCN(Cc4ccccc4)CC3)nc3ccccn3c2=O)cc1	2	12	0	81*	-1	8
CN(C)N1C(N)=C(C#N)C(c2ccccc2)C2=C1CC(C)(C)CC2=O (centres undefined)	0	17	0	-1	2	.
COc1ccc(CNC(=O)C[C@H]2C[C@H](C(=O)N3CCCCC3)[C@@]3(CCc4ccccc4)c4[nH]c5ccc(Cl)cc5c4CCN3C2=O)cc1OC	1	8	0	69*	-28	19
C=CCNC(=O)c1ccc(C2SCC(=O)N2Cc2ccco2)cc1 (centres undefined)	4	-7	0	-2	-4	.
O=C(NC(=S)Nc1ccc(Cl)c(C(=O)O)c1)c1cccc(COc2ccccc2)c1	7	-9	0	-39	0	.
Cn1ncc2c(Nc3ccc(Br)cc3)nc(Nc3ccc(Br)cc3)nc21	-5	32	0	50*	-6	32
O=C1NC[C@@H](CCCCN2C[C@H](Cc3ccc(O)cc3)N(Cc3ccccc3)C(=O)C2=O)N(Cc2ccccc2)C1=O	.	9	0	-8	2	.
CN(C)S(=O)(=O)c1ccc(C(=O)NNc2nc(-c3ccccc3)c3cc(Br)ccc3n2)cc1	-7	8	1	30	-2	.
CCOC(=O)c1c(NC(=O)CSc2nnc(-c3ccccc3)n2CC)sc(C(C)=O)c1C	-4	10	1	51*	0	17
O=C(NCc1nc2ccccc2[nH]1)C1=C[C@@H](C2CCCCC2)C[C@@H](OCc2ccc(CO)cc2)O1	-5	19	4	8	1	.
O=C(c1[nH]c(C(F)(F)F)nc1-c1ccccc1)N1CCOCC1	.	12	-1	-5	0	.
CCC(C)n1c(=S)[nH]c2c(sc3ccc([N+](=O)[O-])cc32)c1=O (centres undefined)	-1	6	2	54*	-6	51*
O=C(Nc1nc2cc(Cl)ccc2s1)C1CCCN(S(=O)(=O)c2cccc3cccnc23)C1 (centres undefined)	3	18	0	69*	-18	14
CC(C)c1ccc(NC(=O)C2(C)Cc3c(-c4cccc(C(F)(F)F)c4)ccnc3O2)cc1 (centres undefined)	.	7	4	20	-4	.
CCSC1=N/C(=C\c2ccc(C(=O)O)cc2)C(=O)S1	1	9	-1	-4	11	.
CC(=O)Nc1ccc(C=NNc2ccc([N+](=O)[O-])cc2S(=O)(=O)Nc2ccccc2C(=O)O)cc1	10	4	0	42	0	.
O=C(O)c1ccc(Cl)c(NC(=S)NC(=O)c2cccc(COc3ccccc3)c2)c1	3	10	0	61*	2	72*
O=C(OCc1cn([C@@H]2CN(Cc3cccs3)[C@@H](c3ccc(Cl)cc3)C[C@H]2O)nn1)c1ccccc1	-8	8	-2	22	0	.
O=C(N/N=C/c1coc2ccc(Cl)cc2c1=O)c1cc(O)cc(O)c1	-1	1	0	67*	-11	41
Cn1ccc(-c2ccccc2)n1	-2	-2	0	-6	3	.
SMILES	DAGLB inh	SKN-1 block	hiPSC survival	FAS TE block	MT1-MMP act inh	FAS-TE conf
O=C(COC(=O)c1cc([N+](=O)[O-])ccc1N1CCOCC1)c1ccccc1	-1	-1	0	63*	5	71*
CCn1c(SCC(=O)Nc2oc(-c3ccccc3)c(-c3ccccc3)c2C#N)nnc1-c1cc(OC)cc(OC)c1	3	3	1	54*	2	3
C#CCN(C[C@H]1[C@H](OC(=O)NCc2ccc(OC)c(OC)c2)[C@H](OC(=O)NCc2ccc(OC)c(OC)c2)C[C@H]2C(=O)N(c3ccccc3)C(=O)[C@@H]12)S(=O)(=O)c1ccc(C)cc1	0	9	0	71*	-1	25
O=S(=O)(c1ccc(NC(=S)N/N=C/c2ccc(O)c(O)c2)cc1)N1CCOCC1	9	-8	0	-2	7	.
COc1ccc(/C=C(/NC(=O)c2cccc([N+](=O)[O-])c2)C(=O)O)cc1	-1	1	-1	0	4	.
O=C(Nc1ccc(Cc2ccncc2)cc1)c1ccc(Cl)c([N+](=O)[O-])c1	-1	-1	-1	56*	-4	63*
Cc1nn(-c2ccccc2)c(N2CCCC2)c1/C=N/NC(=O)c1cc(-c2cccs2)nc2ccccc12	0	0	0	80*	-7	13
CC(=O)N1CCN(c2ccc(NCc3cccc4ccccc34)cc2)CC1	3	-4	2	2	2	.
COc1cccc(S(=O)(=O)Nc2ccc3c(c2)C(=O)N(C)C[C@H](OC)[C@H](C)CN[C@@H](C)CO3)c1	.	12	.	.	0	.
CN(C)CCNc1ncnc2c1ncn2[C@H]1CN(Cc2ccc3c(c2)OCO3)C[C@@H](CO)O1	.	7	-1	-7	0	.
c1ccc(-c2ccc(-c3nc(-c4ccncc4)no3)cc2)cc1	-2	11	-2	-9	1	.
CCN(CC)c1cc2nonc2c2nonc12	-6	11	-1	51*	0	45*
COc1ccc(-c2cc(C(=O)Nc3cc(S(=O)(=O)N4CCOCC4)ccc3N3CCOCC3)c3ccccc3n2)cc1	-2	2	0	82*	-1	28
Cc1cc(N2CCOCC2)nc2ccc(NC(=O)CCC(=O)N3CCC(C)CC3)cc12	3	-21	-2	-4	4	.

Bioassay records from PubChem.
